From ChEMBL document CHEMBL4477233, “Discovery of novel TAOK2 inhibitor scaffolds from high-throughput screening” (Bioorg Med Chem Lett, 2016) come the findings set out here.

In general, IC50 refers to the point on the concentration scale where inhibition reaches its midpoint. For orientation: ΔTm means the change in melting temperature against a reference sample.

The source made the active and inactive calls. The rule behind the calls is not given here.

The first assay has as its target T1, Serine/threonine-protein kinase TAO2 (Homo sapiens) (UniProt Q9UL54).
T1 sequence (whole entry): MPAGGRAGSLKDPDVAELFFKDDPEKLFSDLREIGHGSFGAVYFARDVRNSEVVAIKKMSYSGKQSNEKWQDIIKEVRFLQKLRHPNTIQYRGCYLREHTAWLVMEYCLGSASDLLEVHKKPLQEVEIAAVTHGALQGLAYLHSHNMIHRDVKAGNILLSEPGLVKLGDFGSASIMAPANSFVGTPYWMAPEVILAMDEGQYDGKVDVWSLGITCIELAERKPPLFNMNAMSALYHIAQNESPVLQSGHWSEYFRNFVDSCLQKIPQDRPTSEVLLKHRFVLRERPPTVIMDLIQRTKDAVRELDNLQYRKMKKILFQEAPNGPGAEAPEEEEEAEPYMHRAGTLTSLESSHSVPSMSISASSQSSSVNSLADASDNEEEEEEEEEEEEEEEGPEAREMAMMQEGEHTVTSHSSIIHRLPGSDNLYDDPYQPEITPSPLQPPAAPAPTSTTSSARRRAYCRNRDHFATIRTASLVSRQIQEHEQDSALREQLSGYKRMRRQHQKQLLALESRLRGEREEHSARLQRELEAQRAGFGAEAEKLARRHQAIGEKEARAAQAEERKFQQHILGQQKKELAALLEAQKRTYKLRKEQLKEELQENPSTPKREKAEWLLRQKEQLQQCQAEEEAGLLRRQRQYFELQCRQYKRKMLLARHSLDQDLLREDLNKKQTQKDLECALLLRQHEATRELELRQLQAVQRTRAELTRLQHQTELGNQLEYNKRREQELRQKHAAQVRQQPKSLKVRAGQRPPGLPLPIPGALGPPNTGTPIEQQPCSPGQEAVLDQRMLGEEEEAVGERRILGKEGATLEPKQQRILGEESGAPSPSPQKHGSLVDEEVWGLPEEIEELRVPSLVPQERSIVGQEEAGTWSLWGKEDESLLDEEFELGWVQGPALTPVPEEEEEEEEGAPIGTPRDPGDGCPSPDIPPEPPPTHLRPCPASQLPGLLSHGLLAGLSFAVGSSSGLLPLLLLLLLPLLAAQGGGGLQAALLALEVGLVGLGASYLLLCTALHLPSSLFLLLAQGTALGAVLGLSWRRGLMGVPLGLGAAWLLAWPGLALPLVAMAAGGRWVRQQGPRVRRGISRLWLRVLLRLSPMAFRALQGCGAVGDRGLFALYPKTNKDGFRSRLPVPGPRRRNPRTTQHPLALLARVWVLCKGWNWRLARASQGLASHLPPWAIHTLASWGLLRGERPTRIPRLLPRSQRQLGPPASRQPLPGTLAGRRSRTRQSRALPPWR
Kind of assay: Inhibition of TAOK2 in human U2OS cells assessed as inhibition of cellular autophagy measured as P62 accumulation at 50 uM after 24 hrs by western blot analysis. It counts as cell-based. In outline: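 GFP–LC3-expressing U2OS cells were treated for 24 h with compound at 50 µM or with DMSO alone. p62 (SQSTM1) abundance was then assessed by Western blotting as a readout of autophagic degradation.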
(In general: Immunoblotting shows a protein as a band on a membrane.)
Consider `O=C(Nc1cccc(-c2nc3ccccc3c(=O)o2)c1)c1ccccc1Br`, for which the inhibition entry was “Active”.

Another assay concerns the target T1, Serine/threonine-protein kinase TAO2 (Homo sapiens). In words: Inhibition of TAOK2 in human U2OS cells assessed as inhibition of cellular autophagy measured as GFP-LC3 accumulation at 50 uM after 24 hrs by flow cytometric analysis. Format: cell-based. In outline: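 U2OS cells stably expressing GFP–LC3 were exposed to compound at 50 µM in the medium for 24 h. GFP fluorescence was read by flow cytometry. The median value from 20,000 cells per condition was normalized to DMSO vehicle within each experiment. Data are mean + SD of >2 independent experiments, compared with vehicle by unpaired t test.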
On to `O=C(Nc1cccc(-c2nc3ccccc3c(=O)o2)c1)c1ccccc1Br`, for which the inhibition entry is “Active”.
For the compound `COc1ccc(O)c(/C=C2/SC(=S)NC2=O)c1`, the inhibition entry was “Active”.
As to `CO/C1=C\C(C)=C\[C@@H](C)[C@@H](O)[C@@H](C)C/C(C)=C/C=C/[C@H](OC)[C@@H]([C@@H](C)[C@@H](O)[C@H](C)[C@@]2(O)C[C@@H](O)[C@H](C)[C@@H](C(C)C)O2)OC1=O`, the inhibition result was “Active”.

The target in a further assay is T2, Serine/threonine-protein kinase TAO2 (Rattus norvegicus, UniProt Q9JLS3).
T2 sequence (Q9JLS3 whole entry): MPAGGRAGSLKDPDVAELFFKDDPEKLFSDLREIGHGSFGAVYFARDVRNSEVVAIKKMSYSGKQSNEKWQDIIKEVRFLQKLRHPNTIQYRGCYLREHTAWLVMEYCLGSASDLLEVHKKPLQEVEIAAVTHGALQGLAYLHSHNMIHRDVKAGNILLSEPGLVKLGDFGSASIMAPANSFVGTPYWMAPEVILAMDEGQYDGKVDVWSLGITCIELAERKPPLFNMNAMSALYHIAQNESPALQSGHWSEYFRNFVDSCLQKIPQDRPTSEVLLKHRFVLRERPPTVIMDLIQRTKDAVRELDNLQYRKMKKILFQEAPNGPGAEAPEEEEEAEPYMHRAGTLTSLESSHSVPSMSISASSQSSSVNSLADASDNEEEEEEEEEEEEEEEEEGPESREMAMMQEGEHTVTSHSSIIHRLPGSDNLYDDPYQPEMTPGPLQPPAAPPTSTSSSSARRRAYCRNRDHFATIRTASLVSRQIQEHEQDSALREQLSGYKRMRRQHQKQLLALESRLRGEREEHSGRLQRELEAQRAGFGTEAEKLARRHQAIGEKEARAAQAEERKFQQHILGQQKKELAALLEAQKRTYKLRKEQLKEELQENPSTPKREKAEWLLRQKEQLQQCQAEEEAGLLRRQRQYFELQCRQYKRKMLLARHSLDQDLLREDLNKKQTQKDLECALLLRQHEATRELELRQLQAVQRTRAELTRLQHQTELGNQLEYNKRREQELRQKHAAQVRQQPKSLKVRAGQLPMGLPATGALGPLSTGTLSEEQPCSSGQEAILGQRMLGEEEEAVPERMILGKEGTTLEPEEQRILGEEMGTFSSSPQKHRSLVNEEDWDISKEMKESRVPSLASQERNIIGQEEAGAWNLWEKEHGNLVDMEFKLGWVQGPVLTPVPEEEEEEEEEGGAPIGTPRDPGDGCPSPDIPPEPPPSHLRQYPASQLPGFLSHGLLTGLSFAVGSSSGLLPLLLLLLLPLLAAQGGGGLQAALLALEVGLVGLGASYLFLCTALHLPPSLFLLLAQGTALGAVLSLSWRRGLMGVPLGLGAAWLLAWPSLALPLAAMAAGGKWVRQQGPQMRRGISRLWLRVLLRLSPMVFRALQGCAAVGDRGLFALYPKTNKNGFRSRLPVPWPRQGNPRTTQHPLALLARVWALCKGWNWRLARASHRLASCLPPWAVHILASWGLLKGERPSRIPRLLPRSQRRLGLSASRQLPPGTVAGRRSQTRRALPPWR
In words: Inhibition of rat TAOK2 (1 to 320 residues) expressed in Baculovirus/insect cell expression system assessed as remaining activity using MBP as substrate and [32P]ATP measured after 10 mins by Kinase-Glo assay. In general terms: In Kinase-Glo more light means more ATP remaining.
Turning to `COc1ccc(OC)c(Nc2nc(-c3sc(N)nc3C)cs2)c1`, the IC50 was found to be 1 µM.
Still for that read-out and setting: for `Cc1nc(N)sc1-c1csc(Nc2ccc([N+](=O)[O-])cc2)n1` the value was 1 µM; for `COc1ccccc1Nc1nc(-c2sc(NC(C)=O)nc2C)cs1`, 2.1 µM; for `CC(=O)Nc1nc(C)c(-c2csc(Nc3ccc(C)cc3)n2)s1`, 1.1 µM.
On to `CN1c2ccc(S(C)(=O)=O)cc2SC1NC(=O)CC1CCC(Br)CC1` (stereo not drawn), for which the half-inhibitory concentration (IC50) worked out at 1.4 µM.
Regarding `Cc1nc(N)sc1-c1csc(Nc2cccc(Cl)c2)n1`, the IC50 turned out to be 3.1 µM.
Still for that read-out and setting: under `CC(=O)Nc1nc(C)c(-c2csc(Nc3ccc(Br)cc3)n2)s1` stands 1 µM.
On the same count and under the same terms, under `CN1c2ccc(S(C)(=O)=O)cc2SC1NC(=O)CCCOC1CCCCC1` (stereo not drawn) stands 1.9 µM; under `CCC(=O)Nc1nc(C)c(-c2csc(Nc3cccc([N+](=O)[O-])c3)n2)s1`, 1 µM.
On the same count and under the same terms, for `CC(=O)Nc1nc(C)c(-c2csc(Nc3ccc(O)cc3)n2)s1` the value was 3.8 µM; for `Cc1nc(NC(=O)c2ccccc2)sc1-c1csc(Nc2ccc(S(N)(=O)=O)cc2)n1`, 0.8 µM; for `CC(=O)Nc1nc(C)c(-c2csc(Nc3ccc([N+](=O)[O-])cc3)n2)s1`, 10 µM.
For `CN1c2ccc(S(C)(=O)=O)cc2SC1NC(=O)/C=C/c1ccc(F)cc1` (stereo not drawn), the IC50 was determined as 0.8 µM.
Turning to `CC(=O)Nc1nc(C)c(-c2csc(Nc3ccccc3C)n2)s1`, the IC50 is 1.8 µM.
On the same count and under the same terms, under `O=C(Nc1cccc(-c2nc3ccccc3c(=O)o2)c1)c1ccccc1Br` stands 4 µM; under `COc1ccc(Cl)cc1Nc1nc(-c2sc(NC(C)=O)nc2C)cs1`, 1.1 µM.
For the compound `Cc1nc(N)sc1-c1csc(Nc2cccc([N+](=O)[O-])c2)n1`, the IC50 was 1.7 µM.
Still for that read-out and setting: for `CC(=O)Nc1nc(C)c(-c2csc(Nc3cccc(C)c3)n2)s1` the value was 0.9 µM; for `CC(=O)c1cccc(Nc2nc(-c3sc(N)nc3C)cs2)c1`, 1.4 µM; for `Cc1nc(N)sc1-c1csc(Nc2cccc(O)c2)n1`, 1.4 µM.
Same read-out and setting: for `CCC(=O)Nc1nc(C)c(-c2csc(Nc3ccc(O)cc3)n2)s1` the value was 1.6 µM; for `CN1c2ccc(S(C)(=O)=O)cc2SC1NC(=O)CCCc1ccccc1` (stereo not drawn), 1.7 µM; for `O=C(NCC1COc2ccccc2O1)c1ccc2c(=O)n(Cc3ccco3)c(=S)[nH]c2c1` (stereo not drawn), 0.6 µM.
In the case of `COc1ccc(O)c(/C=C2/SC(=S)NC2=O)c1`, the IC50 came to 3 µM.
In the case of `CCC(=O)Nc1nc(C)c(-c2csc(Nc3cc(Cl)ccc3C)n2)s1`, the IC50 was 1.6 µM.
Same read-out and setting: under `COc1ccc(Cl)cc1Nc1nc(-c2sc(N)nc2C)cs1` stands 1 to 1.5 µM; under `CCC(=O)Nc1nc(C)c(-c2csc(Nc3ccc(N(CC)CC)cc3)n2)s1`, 2.7 µM; under `CC(=O)Nc1nc(C)c(-c2csc(Nc3ccccc3)n2)s1`, 1.1 µM.
Same read-out and setting: for `Cc1nc(N)sc1-c1csc(Nc2ccc(S(N)(=O)=O)cc2)n1` the value was 1.4 µM; for `CC(=O)Nc1nc(C)c(-c2csc(Nc3cccc([N+](=O)[O-])c3)n2)s1`, 10.1 µM.
The same measure, in the same setting: for `CCC(=O)Nc1nc(C)c(-c2csc(Nc3cccc(O)c3)n2)s1` the value was 1 µM.
In the case of `CC(=O)Nc1nc(C)c(-c2csc(Nc3cccc(C(C)=O)c3)n2)s1`, the IC50 worked out at 12 µM.
Still for that read-out and setting: for `O=C(NCCSCc1ccccc1)c1ccc2c(=O)n(C3CCCCC3)c(=S)[nH]c2c1` the value was 1.9 µM; for `Cc1cccc(NC(=S)N/N=C/c2c[nH]c3ccccc23)c1`, 1 µM.
Same read-out and setting: for `CCC(=O)Nc1nc(C)c(-c2csc(Nc3ccc([N+](=O)[O-])cc3)n2)s1` the value was 1 µM.
Still for that read-out and setting: under `CN1c2ccc(S(C)(=O)=O)cc2SC1NC(=O)c1ccc(C(=O)c2ccccc2)cc1` (stereo not drawn) stands 1 µM; under `CCC(=O)Nc1nc(C)c(-c2csc(Nc3ccc(S(N)(=O)=O)cc3)n2)s1`, 1 µM; under `Cc1cccc(Nc2nc(-c3sc(N)nc3C)cs2)c1`, 1.7 µM.
In the case of `CCN(CC)c1ccc(Nc2nc(-c3sc(NC(C)=O)nc3C)cs2)cc1`, the IC50 was 1.7 µM.
For `CCC(=O)Nc1nc(C)c(-c2csc(Nc3cccc(C(=O)O)c3)n2)s1`, the half-inhibitory concentration (IC50) stood at 1.7 µM.
Same read-out and setting: for `CCC(=O)Nc1nc(C)c(-c2csc(Nc3ccccc3OC)n2)s1` the value was 1.4 µM.
Turning to `CCOc1ccccc1Nc1nc(-c2sc(NC(C)=O)nc2C)cs1`, the IC50 stood at 1.6 µM.
Same read-out and setting: for `CCOc1ccccc1Nc1nc(-c2sc(NC(=O)CC)nc2C)cs1` the value was 0.6 µM.
On the same count and under the same terms, under `CCC(=O)Nc1nc(C)c(-c2csc(Nc3ccc(N(C)C)cc3)n2)s1` stands 1.2 µM.
Still for that read-out and setting: under `CCC(=O)Nc1nc(C)c(-c2csc(Nc3ccc(NC(C)=O)cc3)n2)s1` stands 1.9 µM.
Regarding `CC(=O)Nc1nc(C)c(-c2csc(Nc3cccc(C(=O)O)c3)n2)s1`, the IC50 came out at 1.3 µM.

In the next assay the target is T3, Serine/threonine-protein kinase TAO2 (Rattus norvegicus) (UniProt Q9JLS3).
T3 sequence (whole entry): T2 sequence (Q9JLS3 whole entry)
Kind of assay: Binding affinity to rat TAOK2 (1 to 320 residues) expressed in Baculovirus/insect cell expression system assessed as change in melting temperature at 1 uM by SYPRO orange dye-based DSF analysis. In outline: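 Differential scanning fluorimetry: each compound's melting-temperature shift (ΔTm, °C) was measured on the kinase protein. Compounds giving a TAOK2 ΔTm above 0.5 °C were also run against p38 and ASK1. Selectivity (ΔΔTm) was taken as the TAOK2 ΔTm minus the p38 or ASK1 ΔTm.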
For orientation: Differential scanning fluorimetry follows unfolding on heating by fluorescence.
Turning to `O=C(Nc1cccc(-c2nc3ccccc3c(=O)o2)c1)c1ccccc1Br`, the ΔTm is -0.6 °C.
`COc1ccc(O)c(/C=C2/SC(=S)NC2=O)c1`: the ΔTm is -0.2 °C.
Turning to `Cc1cccc(NC(=S)N/N=C/c2c[nH]c3ccccc23)c1`, the ΔTm came to 0.5 °C.
